The results in this text go back to ChEMBL document CHEMBL4118144, “Design, Synthesis, and Testing of Potent, Selective Hepsin Inhibitors via Application of an Automated Closed-Loop Optimization Platform” (J Med Chem, 2018).

Active and inactive are the calls of the source. No cut-off for these calls is given here.

Series [1] concerns the target Serine protease hepsin (Homo sapiens, UniProt P05981, D161E/R162K). Description: Inhibition of recombinant C-terminal His10-tagged human Hepsin (R45 to […] residues) D161E/ R162K double mutant expressed in mouse NS0 cells using Boc-QRR-AMC as substrate after 15 mins by automated fluorescence assay. Put shortly:
(§1)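 On-line assay integrated with the flow-synthesis platform: a 20 µL aliquot of each product solution captured automatically, HPLC-purified, then diluted and assayed.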

Series [2] addresses Urokinase-type plasminogen activator (Homo sapiens, UniProt P00749). Description: Inhibition of recombinant C-terminal His10-tagged human uPA (M1 to L431 residues) expressed in mouse NS0 cells using Z-GGR-AMC as substrate after 15 mins by automated fluorescence assay. The gist of the method:
as §1

Series [3] in a line: Chromatographic hydrophobicity index, log D of the compound at pH 7 by HPLC/UV analysis. It counts as physicochemical. The settings on record: buffer.
Series [4] deals with T1, Suppressor of tumorigenicity 14 protein (Homo sapiens) (UniProt Q9Y5Y6).
T1 sequence (whole entry): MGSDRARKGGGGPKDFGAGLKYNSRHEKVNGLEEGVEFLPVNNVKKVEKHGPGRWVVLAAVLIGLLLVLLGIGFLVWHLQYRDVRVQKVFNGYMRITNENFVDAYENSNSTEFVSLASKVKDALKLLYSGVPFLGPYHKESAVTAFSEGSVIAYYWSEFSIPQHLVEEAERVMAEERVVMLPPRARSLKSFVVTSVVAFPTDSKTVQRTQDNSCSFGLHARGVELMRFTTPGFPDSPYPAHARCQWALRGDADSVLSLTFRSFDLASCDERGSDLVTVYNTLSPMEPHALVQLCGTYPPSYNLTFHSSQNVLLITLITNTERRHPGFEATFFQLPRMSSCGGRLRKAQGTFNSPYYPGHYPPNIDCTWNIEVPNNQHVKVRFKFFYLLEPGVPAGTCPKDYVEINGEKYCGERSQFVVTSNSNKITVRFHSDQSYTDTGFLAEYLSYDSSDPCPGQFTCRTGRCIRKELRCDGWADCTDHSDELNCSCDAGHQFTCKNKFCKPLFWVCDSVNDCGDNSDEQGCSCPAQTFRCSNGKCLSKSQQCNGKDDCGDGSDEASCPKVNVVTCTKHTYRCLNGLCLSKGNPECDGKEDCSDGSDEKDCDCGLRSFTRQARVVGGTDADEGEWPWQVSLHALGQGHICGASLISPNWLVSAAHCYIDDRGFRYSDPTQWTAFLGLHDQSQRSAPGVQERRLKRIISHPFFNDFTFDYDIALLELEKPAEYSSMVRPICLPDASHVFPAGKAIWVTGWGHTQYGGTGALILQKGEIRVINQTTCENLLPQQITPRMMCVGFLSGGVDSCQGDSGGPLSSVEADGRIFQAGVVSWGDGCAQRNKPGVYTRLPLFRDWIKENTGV
Kind of series: Inhibition of matriptase (unknown origin) using BOC-QAR-AMC as substrate at 1 uM after 15 mins by fluorescence assay relative to control. The gist of the method:
(§2)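 Panel of ten serine proteases; percent inhibition read at compound concentrations of 1 µM and 10 µM, each value the mean of 2 experiments.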

Series [5] has as its target Coagulation factor X (Homo sapiens) (UniProt P00742). Description: Inhibition of factor 10a (unknown origin) at 10 uM after 15 mins by fluorescence assay relative to control. Put shortly: as §2
In series [6] the target is T2, Hepatocyte growth factor activator serine protease (Homo sapiens) (UniProt Q04756).
T2 sequence (whole entry): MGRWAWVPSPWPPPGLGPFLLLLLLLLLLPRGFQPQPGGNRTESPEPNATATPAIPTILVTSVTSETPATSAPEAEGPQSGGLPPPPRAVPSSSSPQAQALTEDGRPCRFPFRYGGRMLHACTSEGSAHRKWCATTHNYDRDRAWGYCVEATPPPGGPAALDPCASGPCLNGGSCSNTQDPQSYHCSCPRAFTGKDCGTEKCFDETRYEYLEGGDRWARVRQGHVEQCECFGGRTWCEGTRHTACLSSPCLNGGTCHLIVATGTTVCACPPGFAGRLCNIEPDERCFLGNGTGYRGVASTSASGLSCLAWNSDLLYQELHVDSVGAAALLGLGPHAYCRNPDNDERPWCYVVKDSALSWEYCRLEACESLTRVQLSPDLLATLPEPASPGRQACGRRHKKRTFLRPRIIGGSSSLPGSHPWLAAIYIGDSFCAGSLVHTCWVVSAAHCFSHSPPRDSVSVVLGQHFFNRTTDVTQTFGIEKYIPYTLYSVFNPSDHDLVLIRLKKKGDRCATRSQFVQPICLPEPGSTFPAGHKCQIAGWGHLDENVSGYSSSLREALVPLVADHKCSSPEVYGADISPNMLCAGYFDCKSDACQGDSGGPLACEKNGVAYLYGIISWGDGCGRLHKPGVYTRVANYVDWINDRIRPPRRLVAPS
Description: Inhibition of C-terminal 10-His tagged recombinant human HGFA (Gln36 to Ser655 residues) expressed in mouse […] cells 10 uM after 15 mins by fluorescence assay relative to control. It counts as cell-based.

For series [7], the target named is T3, Serine protease hepsin (Homo sapiens, UniProt P05981). Kind of series: Inhibition of doxycycline induced hepsin-mediated conversion of Pro-HGF into active form in human MCF10A cells assessed as decrease in MET phosphorylation (Tyr1243/1245) at 1 to 10 uM preincubated for 30 mins followed by recombinant human pro-HGF addition measured after 30 mins by immunoblot method. In kind it is cell-based. The gist of the method: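 Dox-induced MCF10A-Indu20-hepsin cells given DMSO or inhibitor for 30 min, then 50 ng/mL recombinant human Pro-HGF; MET phosphorylation (Tyr1243/1245) detected by immunoblotting.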
T3 sequence (P05981 1-162 limits assumed): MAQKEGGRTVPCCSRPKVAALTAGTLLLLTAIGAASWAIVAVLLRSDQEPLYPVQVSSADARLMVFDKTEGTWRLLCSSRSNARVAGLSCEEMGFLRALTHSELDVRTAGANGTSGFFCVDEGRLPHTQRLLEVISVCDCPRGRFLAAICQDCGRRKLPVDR
T3 sequence (P05981 163-417 limits assumed): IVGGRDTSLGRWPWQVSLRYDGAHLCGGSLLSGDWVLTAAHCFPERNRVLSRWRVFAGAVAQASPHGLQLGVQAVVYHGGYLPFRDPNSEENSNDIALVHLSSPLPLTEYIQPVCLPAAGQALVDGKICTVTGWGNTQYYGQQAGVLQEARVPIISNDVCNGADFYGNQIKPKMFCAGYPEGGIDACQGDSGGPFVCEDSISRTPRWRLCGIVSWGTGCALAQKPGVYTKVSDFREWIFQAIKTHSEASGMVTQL

Series [8] has as its target T3, Serine protease hepsin. Kind of series: Inhibition of hepsin-mediated conversion of Pro-HGF into active form in human Hs578T cells assessed as decrease in MET phosphorylation at 1 uM preincubated for 30 mins followed by recombinant human pro-HGF addition measured after 30 mins by immunoblot method. It counts as cell-based. The gist of the method: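 Hs578T or HCC1937 breast cells incubated with DMSO or inhibitor, then 50 ng/mL recombinant human Pro-HGF added; MET pathway activation (phospho-MET) assessed by immunoblotting.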
(A western blot detects proteins with antibodies after separation by electrophoresis.)

Series [9] deals with Serine protease hepsin (Homo sapiens), P05981 [D161E,R162K]. Kind of series: Inhibition of recombinant C-terminal His10-tagged human Hepsin (R45 to […] residues) D161E/ R162K double mutant expressed in mouse NS0 cells assessed as decrease in HGF alpha chain formation at 1 uM incubated for 30 mins in presence of recombinant human pro-HGF by immunoblot method. In kind it is cell-based. Put shortly:
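Recombinant human Pro-HGF incubated with recombinant human hepsin plus inhibitor at 37°C for 30 min; processing analysed by immunoblot with an antibody recognizing Pro-HGF and the α and β chains.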

In series [10] the target is T3, Serine protease hepsin. Description: Inhibition of doxycycline induced hepsin-mediated loss of desmosomal junctions in human MCF10A cells at 1 to 10 uM preincubated for 30 mins followed by doxycycline addition measured after 6 hrs by desmoglein 2 staining-based confocal immunofluorescence microscopic analysis. In kind it is cell-based. Put shortly:
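MCF10A-Indu20-hepsin cells on coverslips pretreated 30 min with 1 or 10 µM compound or DMSO, then 100 ng/mL Dox for 6 h. Desmoglein 2 immunofluorescence: continuous pericellular staining scored positive, discontinuous or absent scored negative. Cells counted in 10 fields per treatment across three biological replicates; reported as percentages.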

Sequence of Coagulation factor X (Homo sapiens) (P00742 41-179 limits assumed): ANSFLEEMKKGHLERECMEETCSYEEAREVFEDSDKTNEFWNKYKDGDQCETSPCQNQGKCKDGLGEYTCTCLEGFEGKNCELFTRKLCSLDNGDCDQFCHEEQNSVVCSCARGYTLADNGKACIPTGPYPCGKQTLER
Sequence of Coagulation factor X (Homo sapiens) (P00742 235-488 limits assumed): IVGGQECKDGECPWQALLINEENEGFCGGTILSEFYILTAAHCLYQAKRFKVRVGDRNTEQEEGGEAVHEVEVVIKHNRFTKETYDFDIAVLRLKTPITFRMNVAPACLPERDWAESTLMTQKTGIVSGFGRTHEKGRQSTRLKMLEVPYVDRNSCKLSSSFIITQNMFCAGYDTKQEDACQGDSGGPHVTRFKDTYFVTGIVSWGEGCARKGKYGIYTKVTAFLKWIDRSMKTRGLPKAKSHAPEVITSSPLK
Sequence of Serine protease hepsin (Homo sapiens), P05981 [D161E,R162K] (P05981 whole entry D161E/R162K): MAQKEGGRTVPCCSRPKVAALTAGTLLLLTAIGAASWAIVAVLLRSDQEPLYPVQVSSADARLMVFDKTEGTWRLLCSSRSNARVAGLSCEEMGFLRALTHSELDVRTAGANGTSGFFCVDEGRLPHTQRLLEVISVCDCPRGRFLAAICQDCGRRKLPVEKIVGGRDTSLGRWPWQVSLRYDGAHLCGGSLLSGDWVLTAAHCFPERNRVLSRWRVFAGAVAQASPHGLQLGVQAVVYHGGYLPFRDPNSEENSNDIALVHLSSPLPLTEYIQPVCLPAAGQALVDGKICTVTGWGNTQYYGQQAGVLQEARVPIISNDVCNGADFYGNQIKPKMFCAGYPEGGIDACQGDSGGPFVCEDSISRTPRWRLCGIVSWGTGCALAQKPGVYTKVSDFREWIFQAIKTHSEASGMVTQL

Usually IC50 stands for the point on the concentration scale where inhibition reaches its midpoint. As a reminder, the chromatographic logD is lipophilicity estimated from chromatographic retention. As a reminder, the inhibition is the percentage by which the read-out fell short of the control. As to `Cc1ccc(S(=O)(=O)N[C@@H](C(=O)Nc2ccc(C(=N)N)cc2)C2CCCCC2)cc1`, the results for the IC50 in series [1] and in series [2] were 0.033 µM and 4.4 µM, respectively. In [3], this compound came in with a chromatographic logD of 1.3. The inhibition in series [4] was less than 10%; in series [5] it was less than 10%; in series [6] it was 22%.

For `N=C(N)c1ccc(NC(=O)[C@H](NS(=O)(=O)c2ccc(F)cc2)C2CCCCC2)cc1`, the IC50 in [1] was 0.09 µM; in series [2] it was more than 14 µM. Besides, the inhibition in [4] was less than 10%; in series [5], less than 10%; in series [6], 24%.

Turning to `Cc1ccc(S(=O)(=O)N[C@@H](C(=O)Nc2ccc(C(=N)N)cc2)c2ccccc2)cc1`, the inhibition result in series [7], in [8], in series [9] and in [10] was “Active” throughout. Further, the inhibition is less than 10% in series [4], less than 10% in [5] and 24% in series [6].
